Screening results as filed in PubChem BioAssay.
Shown are actives, neighbours in structure and some others; about 1.4% of the full set was active somewhere.
ARNT-TACC3 inh: disruptors of human ARNT/TACC3 interaction. AlphaScreen His-ARNT PAS-B/GST-TACC3 binding, luminescence; TACC3 fragment carries E629A point mutation. inhibition, % at 9.99 µM. 390,000 compounds, 0.66% hits. AID 623870;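 active means mean inhibition of replicates at least 50% and at least half of replicates each reaching 50%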
CAL PDZ FP-1: inhibitors of human CAL PDZ peptide binding | Q9HD26 | purified CAL PDZ, TMR-peptide fluorescence polarization, 1 h | inhibition, % at 24.9 µM | 300,000 compounds, 0.92% hits | AID 602252;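 active means mean inhibition of at least 30% with at least half of replicates also reaching 30%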
CAL PDZ FP-2: inhibitors of human CAL PDZ peptide binding. Q9HD26. purified CAL PDZ, TMR-peptide fluorescence polarization, 1 h. inhibition, % at 20 µM. 330,000 compounds, 0.02% hits. AID 504414;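 active means highest replicate inhibition of at least 40%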
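System: purified tagged CAL PDZ domain construct (CerCALP). Schedule: 1 h incubation at room temperature before polarization reading. Medium: 25 mM sodium phosphate pH 7.4, 150 mM NaCl, TCEP, IgG, Thesit. Read-out: percent inhibition from loss of millipolarization. Measured by: FP readout, S and P plane fluorescence. Probe or stimulus: fluorescent TMR peptide probe.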
Dyrk1A ADPGlo: inhibitors of rat Dyrk1A kinase; Q63470; ADP-Glo luminescence, NFATc1 peptide; inhibition, % at 12.5 µM; 310,000 compounds, 0.43% hits; in the data active means inhibition above about 50%
ARNT Alpha ctr: AlphaScreen artifact in ARNT/TACC3 counter-screen; shares compounds with ARNT-TACC3 inh; His-ARNT PASB-GST AlphaScreen artifact counter-screen, luminescence; AC50, µM (titrated, usually from 68 µM); 1,200 compounds, 50% hits;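 active means every separate test run was called active for a drop in luminescence, with AC50 within twice the top valid dose, actives reach about 71 µM in these data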
A number is an active result; – = inactive; · = no result given; + = active, no number.

SMILES	ARNT-TACC3 inh	CAL PDZ FP-1	CAL PDZ FP-2	Dyrk1A ADPGlo	ARNT Alpha ctr
O=S(=O)(N[C@H]1CC[C@H](CCn2cc(-c3ccccn3)nn2)O[C@H]1CO)c1cccc(Cl)c1	63	·	·	·	55µM
O=C(NC1Cc2ccccc2C1)c1cc(-c2ccccc2)on1	·	·	·	·	–
Cc1ccccc1CS(=O)(=O)Cc1ccc(C(=O)NCc2ccccn2)o1	53	–	–	–	–
c1ccc(-c2nn[nH]n2)nc1	67	–	–	–	53µM
C[C@H]1CN([C@@H](C)CO)C(=O)Cc2cc(NS(=O)(=O)c3ccccc3)ccc2O[C@H]1CN(C)C(=O)NC1CCCCC1	–	·	·	·	·
FC(F)(F)c1cnc(-c2cnc(-c3ccccn3)nc2)c(Cl)c1	55	–	–	–	–
COc1cc(NC(=O)CSc2ccc(-c3ccccn3)nn2)cc(OC)c1	59	–	–	–	11µM
CCCC(=O)NC(c1ccccc1)c1ccc2cccnc2c1O (configuration not stated)	61	·	–	–	28µM
O=C(NC1CCc2ccccc2C1)c1cc(-c2ccccc2)on1 (configuration not stated)	·	·	·	·	–
O=C(C[C@@H]1C[C@@H]2c3cc(NC(=O)C4CCC4)ccc3O[C@@H]2[C@H](CO)O1)NCc1ccccc1	–	·	·	·	·
COc1cc(Cc2nccc3cc(OC)c(OC)cc23)c(S(=O)(=O)O)cc1OC	+	–	–	–	–
C[C@@H]1CCCCO[C@@H](CN(C)Cc2ccc(C(=O)O)cc2)[C@H](C)CN([C@@H](C)CO)C(=O)c2cc(NC(=O)CCC(F)(F)F)ccc2O1	–	·	·	·	·
CC(=O)Nc1cccc(NC(=O)CSc2ccc(-c3ccccn3)nn2)c1	58	–	–	·	14µM
Cc1ccc2cc(C3C(C#N)=C(N)Oc4c3ccc3cccnc43)c(=O)[nH]c2c1 (configuration not stated)	52	·	–	–	52µM
C[C@@H]1CN([C@@H](C)CO)C(=O)c2cc(N(C)C)ccc2O[C@@H](C)CCCCO[C@H]1CN(C)S(C)(=O)=O	–	·	·	·	·
O=C(NC[C@@H]1[C@@H](c2ccccc2)[C@@H](CO)N1Cc1ccccn1)C1CCCC1	–	·	·	·	·
C/C=C/c1ccc([C@@H]2[C@@H](CO)N(Cc3ccccn3)[C@H]2CNC(=O)CC)cc1	–	·	·	·	·
Cc1cc(C)c2oc(=O)cc(CN3CCOCC3)c2c1	–	–	–	–	·
N#CC1=C(N)Oc2c(ccc3cccnc23)C1c1cccnc1 (configuration not stated)	55	–	–	–	41µM
CCCNC(=O)[C@@H]1[C@@H](CO)[C@@H]2Cn3c(ccc(-c4ccccc4OC)c3=O)[C@@H]2N1C(=O)CC	–	·	·	·	·
CC(=O)NC1=NC(=O)/C(=C/c2cn(C(C)=O)nc2-c2ccccc2)S1	54	–	–	–	–
CC12CCC(C)(c3nc4ccccc4nc31)C2(C)C	–	–	–	–	·
CCCOc1ccc(/C=N/Nc2cc(N3CCOCC3)ncn2)c(O)c1	58	–	–	–	–
Cc1ccccc1Nc1nc(N)nc(CN(C)Cc2ccccc2Cl)n1	57	–	–	–	–
COc1ccc(C2c3ccc(O)cc3Oc3ncn4nc(-c5ccccn5)nc4c32)cc1 (configuration not stated)	–	–	–	–	·
SMILES	ARNT-TACC3 inh	CAL PDZ FP-1	CAL PDZ FP-2	Dyrk1A ADPGlo	ARNT Alpha ctr
Cc1ccc(C)c(N2CCN(CC3CCCCC3)CC2)c1	–	·	–	–	·
Cc1ccoc1C(=O)NCCCNC(=O)c1occc1C	56	–	–	–	–
O=C(c1cccnc1)N1C[C@H]2[C@@H](c3ccccc31)[C@@H](CO)N2Cc1ccc2c(c1)OCO2	–	·	·	·	·
COc1ccc(OC)c2nc3c(C(=O)NCCN(C)C)cccc3nc12	20	–	–	–	–
C=CCn1cc(/C=N/N2C(=O)C3C4C=CC(C4)C3C2=O)c2ccccc21 (configuration not stated)	–	–	–	–	·
CC(=O)c1cccc(NC(=O)CSc2ccc(-c3ccccn3)nn2)c1	55	–	–	–	15µM
CCOC(=O)CSc1nnc(-c2ccoc2C)n1-c1ccc(OCC)cc1	–	–	–	–	·
O=C(NCc1ccccn1)c1ccc(CS(=O)(=O)Cc2ccc(Cl)cc2)o1	–	–	–	–	·
O=C(NC[C@@H]1[C@H](c2ccccc2)[C@H](CO)N1Cc1ccccn1)C1CC1	46	·	·	·	–
O=C(Nc1ccc(Cl)cc1)NN1CCCCCC1	–	–	–	·	·
c1ccc(-c2n[nH]c(-c3ccccn3)n2)nc1	60	–	–	–	7.5µM
Cc1ccc(NC(=O)CSc2ccc(-c3ccccn3)nn2)cc1F	50	–	–	–	–
O=C(C[C@@H]1CC[C@@H]2[C@H](COC[C@@H](O)CN2S(=O)(=O)c2cccc(Cl)c2)O1)Nc1ccccc1	–	·	·	·	·
C/C=C/c1ccc([C@H]2[C@@H](CO)N(Cc3ccccn3)[C@H]2CNC(C)=O)cc1	30	·	·	·	–
CO[C@H]1CC[C@@H]2CCOc3ccc(C#N)cc3C(=O)N(C)C[C@@H](OC)[C@@H](C)C(=O)N(C)C[C@H]1O2	–	·	·	·	·
O=S(=O)(N[C@@H]1CC[C@H](CCn2cc(-c3ccccn3)nn2)O[C@H]1CO)c1cccc(Cl)c1	69	·	·	·	34µM
C/C=C/c1ccc([C@H]2[C@@H](CNC(=O)CC)N(Cc3ccccn3)[C@H]2CO)cc1	47	·	·	·	–
OC[C@@H]1[C@H](c2ccc(/C=C/c3ccccc3)cc2)[C@H]2CN(Cc3cccnc3)CCCCN12	–	·	·	·	·
CN1CCN(CCCNC(=O)CCCOc2cc(=O)n(C)c3ccccc23)CC1	–	–	–	–	·
Cc1noc(C)c1NC(=O)N(C)C[C@@H]1Oc2ncc(C#Cc3ccccc3)cc2C(=O)N([C@H](C)CO)C[C@@H]1C	–	·	·	·	·
Cc1cccc(C(O)(C(=O)NNc2ccc3ccccc3n2)c2cccc(C)c2)c1	–	–	–	–	·
CN(Cc1ccccc1)C(=O)c1[nH]cnc1C(=O)Nc1nccs1	55	–	–	–	–
Cc1noc(C)c1NC(=O)N(C)C[C@H]1Oc2ncc(/C=C/c3ccccc3)cc2C(=O)N([C@@H](C)CO)C[C@@H]1C	–	·	·	·	·
COc1ccc(C)cc1NC(=O)CSc1ccc(-c2ccccn2)nn1	54	–	–	–	19µM
NNc1nnc(-c2ccccc2)c(-c2ccccc2)n1	52	–	–	–	51µM
CCC(=O)Nc1ccc2c(c1)OC[C@H](C)N(C(=O)CC1CC1)C[C@H](C)[C@@H](OC)CN(C)C2=O	–	·	·	·	·
Cc1cccc(NC(=O)c2cc(-c3ccccc3)on2)n1	·	·	·	·	–
